Laboratory results published in ChEMBL document CHEMBL1137336, “Structure-function correlation of chloroquine and analogues as transgene expression enhancers in nonviral gene delivery” (J Med Chem, 2006).
Activity calls are given as the source filed them. No cut-off for these calls is given here.

Key:
HepG2 [1] = test: Viability of human HepG2 cells at 150 uM; type: functional
In short: (§1)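 Cells plated at 5 × 10⁴/well 24 h ahead and rinsed with PBS. CDP/pGL3-CV polyplexes (1 µg DNA, charge ratio 5 +/-) applied in Opti-MEM with compound for 4 h at 37 °C, 5% CO₂, then medium replaced. After another 44 h, lysates assayed for luciferase in duplicate, expressed as RLU/mg protein. Viability taken as total lysate protein by modified Lowry (DC) assay, normalized to cells transfected with naked DNA.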

HepG2 [2] = test: Transfection of CDP/plasmid pGL3-CV in HepG2 cells at 150 uM after 48 hrs by luciferase assay; type: functional, Homo sapiens; in short: as §1
Nucleic Acid [3] = test: Transcription of plasmid pGL3-CV upto 2.5 mM relative to control; type: nucleic-acid assay
HepG2 [4] = test: Viability of human HepG2 cells at 100 uM; type: functional; in short: as §1
HepG2 [5] = test: Transfection of CDP/plasmid pGL3-CV in HepG2 cells at 100 uM after 48 hrs by luciferase assay; type: functional, Homo sapiens; in short: as §1
HepG2 [6] = test: Viability of human HepG2 cells at 200 uM; type: functional; in short: as §1
HeLa [7] = test: Viability of human HeLa cells at 200 uM; type: functional; in short: as §1
HepG2 [8] = test: Uptake in human HepG2 cells at 100 uM after 30 mins; type: ADME, cell-based; conditions: hepg2, 0.5 h
In short: (§2)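 HepG2 cells (2 × 10⁶) incubated at 37 °C in Opti-MEM (pH 7.4) with 100 µM compound, with or without CDP/pDNA (20 nmol/3 pmol). At set times, washed with cold PBS with and then without compound, lysed, and diluted in 0.1 N NaOH. Fluorescence read at ex 360/em 465 nm, converted by standard curve, and cellular concentration calculated assuming a cell volume of 3 × 10⁻⁶ µL.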

HepG2 [9] = test: Uptake in human HepG2 cells after 4 hrs in presence of CDP/plasmid pGL3-CV polyplexes; type: ADME, cell-based; conditions: hepg2, 4 h; in short: as §2
Nucleic Acid [10] = test: Binding affinity to plasmid pGL3-CV assessed as retardation of movement in gel at 10 mM; type: nucleic-acid assay
In short: (§3)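 pGL3-CV plasmid mixed with compound across 0.1-10 mM, each solution held ~10 min, then loading buffer and Borax buffer (0.025 M, pH 8.4) added. Run on 0.5% agarose gel containing ethidium bromide in TAE (40 mM Tris-acetate, 1 mM EDTA). Mobility compared with untreated plasmid.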

Nucleic Acid [11] = test: Displacement of plasmid pGL3-CV from CDP/plasmid pGL3-CV polyplexes at 500 uM; type: nucleic-acid assay
In short: (§4)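 pGL3-CV (2 µg, 0.6 pmol) complexed with CDP (24 µg, 4 nmol), diluted in PBS and held 30 min at 25 °C. Mixed with compound for a further 30 min at 25 °C, then passed through a 100 nm membrane presoaked with matching compound concentration. Free DNA in filtrate measured by DAPI fluorescence (ex 350/em 465 nm). % released = (If−I0)/(It−I0)×100.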

Nucleic Acid [12] = test: Displacement of plasmid pGL3-CV from CDP/plasmid pGL3-CV polyplexes at 20 mM; type: nucleic-acid assay; in short: as §4
Nucleic Acid [13] = test: Exclusion of picogreen dye from plasmid pGL3-CV at 0.5 mM; type: nucleic-acid assay
In short: (§5)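 CDP/pGL3-CV polyplexes diluted 2.5× in water, then mixed 1:1 with compound at twice the final concentration. Incubated 5 min at room temperature, then combined with an equal volume of PicoGreen diluted 200× in 10 mM HEPES. Fluorescence read at ex 488/em 535 nm; exclusion taken as loss of dye fluorescence.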

Nucleic Acid [14] = test: Exclusion of picogreen dye from plasmid pGL3-CV at 1 mM; type: nucleic-acid assay; in short: as §5
Nucleic Acid [15] = test: Exclusion of picogreen dye from plasmid pGL3-CV at 4 mM; type: nucleic-acid assay; in short: as §5
HepG2 [16] = test: Transfection of CDP/plasmid pGL3-CV in HepG2 cells at 200 uM after 48 hrs by luciferase assay; type: functional, Homo sapiens; in short: as §1
HeLa [17] = test: Transfection of CDP/plasmid pGL3-CV in HeLa cells at 200 uM after 48 hrs by luciferase assay; type: functional, Homo sapiens; in short: as §1
HepG2 [18] = test: Viability of human HepG2 cells at 20 uM; type: functional; in short: as §1
HepG2 [19] = test: Transfection of CDP/plasmid pGL3-CV in HepG2 cells at 20 uM after 48 hrs by luciferase assay; type: functional, Homo sapiens; in short: as §1
HepG2 [20] = test: Uptake of CDP/plasmid pGL3-CV polyplexes in HepG2 cells after 30 mins; type: ADME, cell-based; conditions: human, hepg2, 0.5 h
HepG2 [21] = test: Uptake of CDP/plasmid pGL3-CV polyplexes in HepG2 cells after 2 hrs; type: ADME, cell-based; conditions: human, hepg2, 2 h
Nucleic Acid [22] = test: Displacement of plasmid pGL3-CV from CDP/plasmid pGL3-CV polyplexes at 2.5 mM; type: nucleic-acid assay; in short: as §4
Nucleic Acid [23] = test: Displacement of plasmid pGL3-CV from CDP/plasmid pGL3-CV polyplexes at 5 to 20 mM; type: nucleic-acid assay; in short: as §4
HepG2 [24] = test: Uptake in human HepG2 cells at 100 uM after 4 hrs; type: ADME, cell-based; conditions: hepg2, 4 h; in short: as §2
Nucleic Acid [25] = test: Binding affinity to plasmid pGL3-CV assessed as retardation of movement in gel at 1 mM; type: nucleic-acid assay; in short: as §3
Nucleic Acid [26] = test: Binding affinity to plasmid pGL3-CV assessed as retardation of movement in gel at 100 uM; type: nucleic-acid assay; in short: as §3

Row | SMILES | Activity (HepG2 [1]) [%] | Activity (HepG2 [2]) [RLU/mg] | Activity (Nucleic Acid [3]) [%] | Activity (HepG2 [6]) [%] | Activity (HeLa [7]) [%] | Activity (HepG2 [16]) [RLU/mg] | Activity (HeLa [17]) [RLU/mg] | also measured
1 | CC(C)CCCC(C)Nc1ccnc2cc(Cl)ccc12 (configuration not stated) | 89 | 4700000 | 75 | – | – | – | – | –
2 | NCCCN1CCN(CCCNc2ccnc3cc(Cl)ccc23)CC1 | – | – | 75 | – | – | – | – | Activity (HepG2 [4]): 74%; Activity (HepG2 [5]): 20000000 RLU/mg
3 | CC(Nc1ccnc2cc(Cl)ccc12)C(=O)O (configuration not stated) | 84 | 4300000 | 75 | – | – | – | – | –
4 | CCN(CC)CCCC(C)Nc1ccnc2cc(C(F)(F)F)ccc12 (configuration not stated) | – | – | 75 | 61 | 83 | 170000000 | 6700000 | Drug uptake (HepG2 [8]): 11 mM; Drug uptake (HepG2 [9]): 13 mM; Activity (Nucleic Acid [10]): Active; Activity (Nucleic Acid [11]): 40%; Activity (Nucleic Acid [12]): 70%; Activity (Nucleic Acid [13]): 30%; Activity (Nucleic Acid [14]): 30%; Activity (Nucleic Acid [15]): 100%
5 | CN(C)CCNc1ccnc2cc(Cl)ccc12 | 64 | 25000000 | 75 | – | – | – | – | –
6 | CCN(CC)CCCC(C)Nc1c2ccc(Cl)cc2nc2ccc(OC)cc12 (configuration not stated) [QUINACRINE] | – | – | – | – | – | – | – | Activity (HepG2 [18]): 57%; Activity (HepG2 [19]): 25000000 RLU/mg
7 | CCN(CC)CCOc1ccnc2cc(Cl)ccc12 | – | – | 75 | – | 92 | – | 230000 | Activity (Nucleic Acid [13]): 17%; Activity (Nucleic Acid [14]): 17%
8 | CCN(CC)CCCC(C)Nc1ccncc1 (configuration not stated) | – | – | – | 85 | 101 | 6400000 | 82000 | Activity (HepG2 [20]): 12.8%; Activity (HepG2 [21]): 76.2%
9 | CC(C)NCCNCCNc1ccnc2cc(Cl)ccc12 | – | – | 75 | 74 | – | 22000000 | – | –
10 | CCN(CC)CCCC(C)Nc1ccnc2ccccc12 (configuration not stated) | – | – | 75 | 100 | – | 2700000 | – | Drug uptake (HepG2 [9]): 2 mM; Activity (Nucleic Acid [22]): < 3%; Activity (Nucleic Acid [23]): 10%; Activity (HepG2 [20]): 18.8%; Activity (HepG2 [21]): 75.5%
11 | NCCN(CCN)CCNc1ccnc2cc(Cl)ccc12 | 83 | 25000000 | 75 | – | – | – | – | –
12 | CCN(CC)CCCC(C)Nc1ccnc2cc(Cl)ccc12 (configuration not stated) [CHLOROQUINE] | – | – | 75 | 60 | 82 | 16000000 | 4300000 | Drug uptake (HepG2 [24]): 12 mM; Drug uptake (HepG2 [9]): 13 mM; Activity (Nucleic Acid [25]): inactive; Activity (Nucleic Acid [26]): inactive; Activity (Nucleic Acid [11]): 10%; Activity (Nucleic Acid [12]): 50%; Activity (Nucleic Acid [13]): 23%; Activity (Nucleic Acid [14]): 23%; Activity (HepG2 [20]): 11.9%; Activity (HepG2 [21]): 67.7%
